Screening data (PubChem)
Dynein transport: blocks dynein driven cargo transport along microtubules; 3617.4 mouse cells, GR-EGFP nuclear translocation imaging; test concentration mostly 20 µM; stimulated with dexamethasone, 1 µM; stronger effect = lower value; z-score, hits read low; 220,000 tested, 0.47% active; AID 1381;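 active = plate z-score of nuclear minus cytoplasmic receptor signal below a set negative limit, without overly bright fluorescence or cell loss, cut at about -3.5 in these data, passing the limit was not always enough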;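 note: z-score of nuclear minus cytoplasmic ring GR-EGFP intensity difference per well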
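medium = tetracycline-free induction medium containing charcoal-stripped FBS | also added = 1.0 µM final dexamethasone stimulus | schedule = 48 h induction, 1 h compound, 30 min dex at 37 °C | technique = fixed, Hoechst-stained cells imaged at 10x for EGFP | measure = GR-EGFP nuclear translocation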
UPR XBP1 act: activators of adaptive arm of unfolded protein response (XBP1); 330,000 tested, 0.33% active; CHO-XBP1 luciferase reporter, IRE1-XBP1 UPR activation, luminescence; percent of tunicamycin response, DMSO as zero; AID 463104; activation, % at 20 µM;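 active = versus positive control, 20 µM dose yields 30% or more activation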;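 note: 100% = tunicamycin at 10 µg/mL and 0% = DMSO only wells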
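Material: CHO cell line with stable XBP1 luciferase reporter; buffer or medium: F12 medium containing 10% fetal bovine serum; compound: single point, 20 µM final compound, 1% DMSO; incubation: 6 h treatment, 37 °C; measured by: glow luminescence from Steady-Glo reagent; evaluation: activation, % of tunicamycin; control set: tunicamycin high, DMSO low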
CHOP UPR activ: activators of apoptotic arm of unfolded protein response (CHOP); 330,000 tested, 0.34% active; activation, % at 10 µM; CHO-CHOP luciferase reporter, UPR activation, luminescence; percent of tunicamycin response over DMSO baseline; AID 449763;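 active = at 10 µM dose, activation of 40% or more, normalized to positive control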;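 note: 100% = tunicamycin at 10 µg/mL and 0% = DMSO alone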
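Material: CHO-CHOP cells, stable luciferase reporter of PERK-eIF2a-CHOP signalling; quantity: 500 reporter cells seeded per well; buffer or medium: F12 medium containing 10% fetal bovine serum; compound: one dose, 10 µM in 0.5% DMSO; incubation: 6 h compound treatment, 37 °C; measured by: Steady-Glo luciferase luminescence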
L major viab: reduces viability of Leishmania major promastigotes | AID 1063 | inhibition, % at 10 µM | 200,000 tested, 9% active | resazurin fluorescence viability; in the data active = inhibition above about 50%;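 note: promastigotes grown with compound for 44 hours at 28 °C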
T cruzi repl: blocks replication of Trypanosoma cruzi; T. cruzi beta-gal in NIH3T3, luminescence, 90 h; inhibition, % (concentration not given with the values); 300,000 tested, 1.4% active;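 active = mean inhibition across valid replicates above about 55%, limit read from the data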;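 note: signal also drops with host cell toxicity which is not excluded here; 0% = plate median of DMSO wells and 100% = zero luminescence signal; higher percent means less beta-gal luminescence so fewer parasites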
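Assay system: NIH/3T3 host cells with β-galactosidase reporter T. cruzi; input: 5,000 host fibroblasts per well; compound: single 50 nL compound addition per well in DMSO; timing: ≥90 h infection period, 3 h prior cell attachment; measured by: GalScreen β-gal luminescence, detergent lysis, 60 min; evaluation: percent inhibition of parasite-derived β-gal signal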
CHOP inhibitor: CHOP inhibition in unfolded protein response. 220,000 tested, 3.8% active. CHO-K1 CHOP-promoter luciferase, tunicamycin-induced, 15-18 h. inhibition, % at 10 µM;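 active = compounds that reduced the stress-induced luciferase reporter signal by more than about 70% of percent inhibition, limit read from the data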;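 note: 0% = tunicamycin plus vehicle and 100% = wells without tunicamycin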
The depositor's hits bear a star; . = not tested or not shown. The sample as a whole holds a higher share of hits than the screen did.

SMILES | Dynein transport | UPR XBP1 act | CHOP UPR activ | L major viab | T cruzi repl | CHOP inhibitor
Cc1c(NC(=O)CN2C(=O)NC(C)(c3ccccc3)C2=O)c(=O)n(-c2ccccc2)n1C (configuration not stated) | 0.56 | -2 | 0 | -3 | -12 | 82*
CCOc1ccc(C(C)(C)C)cc1S(=O)(=O)N1CC(C)OC(C)C1 (configuration not stated) | 0.082 | -3 | -2 | 64* | 16 | 33
CC1=NN(CCc2ccccn2)C(=O)CC1 | . | -3 | 0 | . | -5 | .
CC(C)n1c(Nc2ccccc2)nc2ccccc21 | -0.94 | 0 | -2 | 9 | -18 | 4
CN(C)c1ccc(C(=O)N2CCN(C(=O)C3CCCO3)CC2)cc1 (configuration not stated) | . | -3 | -1 | . | . | .
Cc1cc(C)nc(NC(=S)NC(=O)c2ccccc2F)n1 | . | -1 | 1 | . | 12 | .
CCc1ccc(-c2nc(CSCC(=O)N3CCN(c4ncccn4)CC3)c(C)o2)cc1 | -0.17 | -4 | 0 | 3 | -8 | 90*
COc1ccc2sc(N(CCCN(C)C)C(=O)c3ccc(S(=O)(=O)N4CCCC4)cc3)nc2c1 | . | 2 | 0 | . | 45 | .
Cc1c(C(=O)N2CCN(c3ncccn3)CC2)oc2ccc(Cl)cc12 | . | -3 | 0 | . | . | .
COc1ccc(C)cc1NC(=O)CCCN1C(=O)CN(C)C1=O | . | -1 | 1 | . | . | .
CCOC(=O)c1c(-c2cccs2)csc1NC(=O)CN1CC(C)OC(C)C1 (configuration not stated) | -1.4 | 2 | -5 | 32 | 49 | 84*
O=C(Nc1ccc(F)c(Cl)c1)C1CCCN(c2cnccn2)C1 (configuration not stated) | . | -4 | 1 | . | 61* | .
CCOc1ccc(CC(=O)N/N=C/c2sccc2C)cc1 | . | -3 | 1 | . | -22 | .
O=C1CCC/C=C/C[C@H](CC(=O)N(CCO)Cc2ccccc2)C(=O)N[C@@H](Cc2ccccc2)CO1 | . | -4 | 0 | . | . | .
Cc1nc(SC2CC(=O)N(c3cc(Cl)cc(Cl)c3)C2=O)nc2c1CCCC2 (configuration not stated) | -0.31 | 0 | -1 | -1 | -2 | 95*
Cc1ccc(NC(=O)Cc2ccccc2F)cc1S(=O)(=O)N1CCCCCC1 | . | -1 | 0 | . | . | .
CCN1CCc2c(C#N)c(NCc3ccccc3)nc(N(CC)CC)c2C1 | 2.7 | 0 | 0 | 98* | 82* | 67
CCOC(=O)N1CCC(N2CCCC(C(=O)c3ccc4cc(OC)ccc4c3)C2)CC1 (configuration not stated) | 0.0051 | -2 | -2 | 98* | 56* | 5
CN(C)CCNC(=O)c1ccc(Cl)s1 | 0.28 | -3 | -1 | 0 | -5 | -16
CCc1ccc(N=c2c([N+](=O)[O-])nn(-c3ccc4c(c3)OCCO4)n2O)cc1 | 0.44 | -1 | 0 | 49 | 62* | 9
Cc1cc(C(=O)Cn2c(CO)nc3ccccc32)c(C)n1C | -0.14 | -1 | 2 | . | 18 | -2
OCC1(Cc2ccccc2)CCN(Cc2ccc(C(F)(F)F)cc2)CC1 | -1.5 | 0 | 1 | 81* | 27 | 42
O=C(/C=C/c1ccnc2ccccc12)c1cccs1 | -1.9 | -7 | -1 | 100* | 6 | -13
Cc1ccc(C(=O)COC(=O)C2CC(=O)N(c3nc(-c4ccccc4)cs3)C2)cc1 (configuration not stated) | -0.3 | 5 | -3 | -5 | -5 | 10
Cn1c(SCC(=O)N2CCN(c3ccccc3)CC2)nnc1-c1ccncc1 | -0.4 | -2 | -5 | -5 | -5 | 23
CCOC(=O)c1c(C)oc2c1c(C=NCC1CCCO1)c(O)c1ccccc12 (configuration not stated) | 1.6 | . | . | 98* | 15 | 66
CCOC(=O)C1(Cc2ccccc2Cl)CCN(C(=O)CCn2ccnc2C)CC1 | 1.4 | 0 | 3 | 100* | -1 | -21
O=c1c(Cl)c(NCc2ccccc2)cnn1C12CC3CC(CC(C3)C1)C2 | 0.038 | 0 | 1 | 93* | 29 | 26
